In ChEMBL document CHEMBL1153844, “Synthesis, crystal structure and anti-inflammatory properties of curcumin analogues” (2009):
Active and inactive are the calls of the source. The rule behind the calls is not given here.

Tests used:
J774.A1 [1] = assay: Antiinflammatory activity in mouse J774A1 cells assessed as inhibition of LPS-induced IL6 production at 10 uM preincubated for 3 hrs before LPS challenge measured after 21 hrs by ELISA; type: functional, cell-based
Method in brief: (§1)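 J774A.1 mouse macrophage-like cells were plated overnight in DMEM with 10% FBS and penicillin/streptomycin at 1.2 × 10⁶/plate, 37 °C, 5% CO₂. They were pretreated 3 h with compound or vehicle, then given LPS for 21 h. TNF-α or IL-6 in the medium was measured by ELISA and normalized to total protein of the lysed cell pellet. Values are percent of LPS control, from three independent experiments (mean ± S.E.).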

J774.A1 [2] = assay: Antiinflammatory activity in mouse J774A1 cells assessed as inhibition of LPS-induced TNFalpha production at 10 uM preincubated for 3 hrs before LPS challenge measured after 21 hrs by ELISA; type: functional, cell-based; method in brief: as §1
J774.A1 [3] = assay: Enhancement of LPS-induced IL6 production in mouse J774A1 cells at 10 uM preincubated for 3 hrs before LPS challenge measured after 21 hrs by ELISA; type: functional, cell-based; method in brief: as §1
J774.A1 [4] = assay: Enhancement of LPS-induced TNFalpha production in mouse J774A1 cells at 10 uM preincubated for 3 hrs before LPS challenge measured after 21 hrs by ELISA; type: functional, cell-based; method in brief: as §1
J774.A1 [5] = assay: Antiinflammatory activity in mouse J774A1 cells assessed as inhibition of LPS-induced IL6 production at 10 uM preincubated for 3 hrs before LPS challenge measured after 21 hrs by ELISA relative to control; type: functional; method in brief: as §1
J774.A1 [6] = assay: Antiinflammatory activity in mouse J774A1 cells assessed as inhibition of LPS-induced TNFalpha production at 10 uM preincubated for 3 hrs before LPS challenge measured after 21 hrs by ELISA relative to control; type: functional; method in brief: as §1

Row | SMILES | Activity (J774.A1 [1]) | Activity (J774.A1 [2]) | other results
1 | O=C1/C(=C/c2ccc(O)cc2)CCC/C1=C\c1ccc(O)cc1 | Active | Active | 
2 | O=C(/C=C/c1ccc(O)cc1)/C=C/c1ccc(O)cc1 |  |  | Activity (J774.A1 [3]): Active; Activity (J774.A1 [4]): Active
3 | O=C1/C(=C/c2ccc(F)cc2)CCC/C1=C\c1ccc(F)cc1 |  |  | inhibition at 10 µM (J774.A1 [5]): 54.8%; inhibition at 10 µM (J774.A1 [6]): 65.3%
4 | COc1cc(/C=C2\CC/C(=C\c3ccc(O)c(OC)c3)C2=O)ccc1O | Active | Active | 
5 | COc1cc(/C=C/C(=O)/C=C/c2ccc(O)c(OC)c2)ccc1O | Active | Active | 
6 | COc1cc(/C=C2\CCC/C(=C\c3ccc(O)c(OC)c3)C2=O)ccc1O | Active | Active | 
